Published values of several laboratories.
Lines come from different studies, so protocols differ.
Cell line: NCI-H23
Read-out: cell growth or viability

SMILES	assay	setting	quantity	result
COc1ccc(C(=O)/C=C/c2ccc3c(c2)OCCO3)cc1S(N)(=O)=O	SRB	10 µM	inhibition	27%
CC/C(=C(\c1ccccc1)c1ccc(OCCN(C)C)cc1)c1ccccc1	ATP luminescence	72 h	EC90	18.3 µM
CCc1n(Cc2ccc3ccccc3n2)cc[n+]1Cc1ccc2ccccc2n1	SRB		GI50	257 nM
COc1ccc(C(=O)/C=C/c2cccc(Br)c2)cc1S(N)(=O)=O	SRB	10 µM	inhibition	166%
Cc1cc(C)n(C(=S)[S][Au][PH](CCCCCC[PH]([Au][S]C(=S)n2nc(C)cc2C)(c2ccccc2)c2ccccc2)(c2ccccc2)c2ccccc2)n1	SRB		GI50	1540 nM
O=C(/C=C/c1ccc2c(=O)n(CCO)cnc2c1)NO	SRB	48 h	IC50	4.2 µM
c1ccc(-c2n(Cc3ccc4ccccc4c3)cc[n+]2Cc2ccc3ccccc3c2)cc1	SRB		TGI	2.35 µM
COc1ccc(C(=O)/C=C/c2c(F)cccc2Cl)cc1S(N)(=O)=O	SRB	10 µM	inhibition	116%
CCCCc1n(Cc2ccc3ccccc3n2)cc[n+]1Cc1ccc2ccccc2n1	SRB		TGI	7.27 µM
O=C1NC(=NCc2cccs2)S/C1=C\c1ccc2ncccc2c1			IC50	> 10 µM
O=C1Nc2ccccc2C1=NNc1nnc2n1N=C(c1ccccc1)CS2	SRB	10 µM	inhibition	31%
COc1ccc(C(=O)/C=C/c2cccc3ccccc23)cc1S(N)(=O)=O	SRB	10 µM	inhibition	120%
COc1cc(-c2ccc(-c3ccc(C(=N)N)nc3)s2)cc(OC)c1OC	SRB		GI50	6400 nM
CCc1n(Cc2ccc3ccccc3n2)cc[n+]1Cc1ccc2ccccc2c1	SRB		TGI	3.23 µM
O=C(/C=C/c1ccc2ncn(Cc3ccccc3)c(=O)c2c1)NO	SRB	48 h	IC50	1 µM
COc1ccc(C(=O)/C=C/c2cccnc2)cc1S(N)(=O)=O	SRB	10 µM	inhibition	78%
COc1ccc(-c2ccc(-c3ccc(C(=N)N)nc3)s2)cc1Cl	SRB		GI50	1800 nM
